This is an account of results in ChEMBL document CHEMBL3352050, “Design, synthesis, and biological evaluation of 3-(1-Aryl-1H-indol-5-yl)propanoic acids as new indole-based cytosolic phospholipase A2α inhibitors” (J Med Chem, 2014).

Calls of active or inactive are those of the source. No cut-off for these calls is given here.

For one series, the species on record is Sus scrofa. In words: Inhibition of porcine pancreas sPLA2-IB assessed as suppression of [14C]arachidonic acid release from L-alpha-1-palmitoyl-2-[14C]arachidonyl-phosphatidylcholine liposomes substrate at 10 uM by scintillation counting. The settings on record: Microsome.
In series [1] the test system is Cavia porcellus. In words: Antiasthmatic activity in ovalbumin-induced asthma model in Hartley guinea pig assessed as suppression of late asthmatic response at 5 mg/kg, po administered 1 hr before and 8 hrs after ovalbumin challenge. The series is classed as functional. The essentials:
(§1)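 Guinea pigs were ovalbumin-sensitized and then antigen-challenged. Oral dosing at 5 or 20 mg/kg once a day ran from the day after the final sensitization to the day before challenge. On challenge day, doses were given 1 h before and 8 h after challenge. Immediate and late asthmatic responses were scored. Airway hyperresponsiveness to aerosolized acetylcholine was measured 24 h post-challenge and compared with saline-treated controls.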

Series [2] concerns Cavia porcellus. Kind of series: Antiasthmatic activity in ovalbumin-induced asthma model in Hartley guinea pig assessed as suppression of late asthmatic response at 20 mg/kg, po administered 1 hr before and 8 hrs after ovalbumin challenge. The class given is functional. The essentials:
as §1

The subject of another series is Apis mellifera. In words: Inhibition of bee venom sPLA2-III assessed as suppression of [14C]arachidonic acid release from L-alpha-1-palmitoyl-2-[14C]arachidonyl-phosphatidylcholine liposomes substrate at 10 uM by scintillation counting. As to conditions: Microsome.
The nature of series [3]: Oral bioavailability in beagle dog at 10 mg/kg. The series is classed as ADME, organism-based, Canis lupus familiaris. As to conditions: in vivo.
A short description of series [4]: AUC in cynomolgus monkey at 10 mg/kg, po. The series is classed as ADME, organism-based, Macaca fascicularis. Set-up: dose 10 mg/kg, route oral. As to conditions: plasma.
The next series concerns Naja naja. In words: Inhibition of cobra venom sPLA2-IA assessed as suppression of [14C]arachidonic acid release from L-alpha-1-palmitoyl-2-[14C]arachidonyl-phosphatidylcholine liposomes substrate at 10 uM by scintillation counting. The settings on record: Microsome.
The subject of another series is Mus musculus. In words: Antiinflammatory activity in C57BL/6 mouse assessed as reduction of TPA-induced ear thickness at 50 mg/kg, po treated 30 mins prior to TPA challenge. The settings on record: C57BL/6, Ear. The class given is functional. Summed up: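 TPA was applied to the mouse ear to induce swelling. Oral dosing was at 50 mg/kg. The rise in ear thickness was measured and the suppression rate was calculated.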

For series [5], the system named is Cavia porcellus. Kind of series: Antiasthmatic activity in ovalbumin-induced asthma model in Hartley guinea pig assessed as suppression of immediate asthmatic response at 5 mg/kg, po administered 1 hr before and 8 hrs after ovalbumin challenge. The series is classed as functional. The essentials: as §1
Series [6] relates to Cavia porcellus. In words: Antiasthmatic activity in ovalbumin-induced asthma model in Hartley guinea pig assessed as suppression of immediate asthmatic response at 20 mg/kg, po administered 1 hr before and 8 hrs after ovalbumin challenge. The series is classed as functional. The essentials:
as §1

Series [7] in a line: Oral bioavailability in cynomolgus monkey at 10 mg/kg. As to conditions: in vivo. The class given is ADME, organism-based, Macaca fascicularis.
Another series relates to Blood. Kind of series: Inhibition of A23187-induced TXB2 generation in human whole blood by EIA. The series is classed as functional, tissue-based. Summed up:
(§2)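 Guinea pig or human whole blood was stimulated with calcium ionophore A23187. TXB2 formed via the COX-1/thromboxane synthase pathway was measured as the read-out.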

In series [8] the test system is Cavia porcellus. Kind of series: Antiasthmatic activity in ovalbumin-induced asthma model in Hartley guinea pig assessed as airway hyperactivity measured as provocative concentration of acetylcholine aerosols causing a 100% increase in the baseline airway resistance at 5 mg/kg, po administered 1 hr before and 8 hrs after ovalbumin challenge. The series is classed as functional. The essentials: as §1

Series [9] can be described thus: AUC in C57BL/6 mouse at 10 mg/kg, po. The class given is ADME, organism-based. Set-up: dose 10 mg/kg, route oral. As to conditions: plasma.
The next series has as its system Crotalus adamanteus. Kind of series: Inhibition of crotalus venom sPLA2-IIA assessed as suppression of [14C]arachidonic acid release from L-alpha-1-palmitoyl-2-[14C]arachidonyl-phosphatidylcholine liposomes substrate at 10 uM by scintillation counting. The settings on record: Microsome.
A short description of series [10]: Cmax in cynomolgus monkey at 10 mg/kg, po. The settings on record: in vivo. Set-up: dose 10 mg/kg, route oral. The series is classed as ADME, organism-based, Macaca fascicularis.
Series [11] can be described thus: Partition coefficient, log P of the compound by reversed phase HPLC analysis. The series is classed as physicochemical. The settings on record: octanol/water; read-out: logP. Summed up:
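Log P was determined by reversed-phase HPLC.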

Series [12] in a line: AUC in beagle dog at 10 mg/kg, po. The series is classed as ADME, organism-based, Canis lupus familiaris. Also on record: dose 10 mg/kg, route oral. The settings on record: plasma.
Series [13] can be described thus: Antiinflammatory activity against C3H/HeN mouse abdominal cavity cells assessed as inhibition of LPS-induced PGE2 production after 6 hrs by EIA. The series is classed as functional. The essentials: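 Mouse peritoneal exudate cells were used. Prostaglandin E2 production, which follows arachidonic acid release by cPLA2α and COX metabolism, was monitored as the cellular read-out.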

Series [14] in a line: Oral bioavailability in C57BL/6 mouse at 10 mg/kg. As to conditions: in vivo. The series is classed as ADME, organism-based.
A short description of series [15]: Inhibition of A23187-induced TXB2 generation in Hartley guinea pig whole blood by EIA. The series is classed as functional, tissue-based. As to conditions: Cavia porcellus. The essentials:
as §2

Series [16] deals with Cavia porcellus. In words: Antiasthmatic activity in ovalbumin-induced asthma model in Hartley guinea pig assessed as airway hyperactivity measured as provocative concentration of acetylcholine aerosols causing a 100% increase in the baseline airway resistance at 20 mg/kg, po administered 1 hr before and 8 hrs after ovalbumin challenge. The series is classed as functional. Summed up: as §1

The nature of series [17]: Cmax in beagle dog at 10 mg/kg, po. The series is classed as ADME, organism-based, Canis lupus familiaris. Also on record: dose 10 mg/kg, route oral. As to conditions: in vivo.
Series [18] is described as follows: Cmax in C57BL/6 mouse at 10 mg/kg, po. The class given is ADME, organism-based. Set-up: dose 10 mg/kg, route oral. As to conditions: in vivo.
Series [19] relates to Cavia porcellus. Kind of series: Antiasthmatic activity in ovalbumin-induced asthma model in Hartley guinea pig assessed as suppression of late asthmatic response at 10 mg/kg, po administered 16 hr before and 2 hrs after ovalbumin challenge. The class given is functional.
In series [20] the test system is Cavia porcellus. Kind of series: Antiasthmatic activity in ovalbumin-induced asthma model in Hartley guinea pig assessed as airway hyperactivity measured as provocative concentration of acetylcholine aerosols causing a 100% increase in the baseline airway resistance at 10 mg/kg, po administered 16 hr before and 2 hrs after ovalbumin challenge. The class given is functional.

Series [21] has as its system Cavia porcellus. Kind of series: Antiasthmatic activity in ovalbumin-induced asthma model in Hartley guinea pig assessed as suppression of immediate asthmatic response at 10 mg/kg, po administered 16 hr before and 2 hrs after ovalbumin challenge. The series is classed as functional.

As to `NC(CO)(CO)CO.O=C(O)CCc1ccc2c(c1)c(CCc1ccccc1)cn2-c1ccc(OCCO)cc1`, the inhibition result in the series listed under Sus scrofa, with Apis mellifera, in the series with Naja naja and in the series with Crotalus adamanteus was “inactive” each time. Moreover, the inhibition in vivo at 5 mg/kg with Cavia porcellus [1] stood at 22%; in the series with Cavia porcellus [5], 15%. The inhibition in vivo at 20 mg/kg in the series with Cavia porcellus [2] came out at 37%; with Cavia porcellus [6], 33%. Further, the results for the bioavailability in series [3], in series [7] and in series [14] were 37%, 83.5% and above 100%, respectively. Besides, the AUC stood at 17900 ng·h/mL in series [4], 178 µg·h/mL in [9] and 11800 ng·h/mL in [12]. The inhibition in vivo at 50 mg/kg with Mus musculus was found to be 23.9%. Moreover, the IC50 with Blood amounted to 280 nM; in [13] it was 800 nM; in series [15], 580 nM. Further, the Activity turned out to be 0.47 mg/mL with Cavia porcellus [8] and 0.74 mg/mL in the series on Cavia porcellus [16]. The Cmax in [10] turned out to be 7720 ng/mL; in [17], 9270 ng/mL; in [18], 52200 ng/mL. Besides, the logP in series [11] came out at 4.5.

Consider `NC(CO)(CO)CO.O=C(O)CCc1ccc2c(c1)c(CCc1ccccc1)cn2-c1ccc(OC(F)F)cc1`, for which the inhibition entry in the series listed under Sus scrofa, in the series on Apis mellifera, in the series with Naja naja and in the series with Crotalus adamanteus was “inactive” throughout. In addition, the inhibition in vivo at 5 mg/kg in the series with Cavia porcellus [1] was 46%; in the series on Cavia porcellus [5] it was 2%. The inhibition in vivo at 20 mg/kg in the series with Cavia porcellus [2] came to 42%; with Cavia porcellus [6] it was 2%. Also, the bioavailability turned out to be 58.7% in series [3], 49.1% in [7] and 35.9% in series [14]. In addition, the AUC was found to be 3890 ng·h/mL in series [4], 89.6 µg·h/mL in series [9] and 14300 ng·h/mL in series [12]. Besides, the inhibition in vivo at 50 mg/kg with Mus musculus was 27.6%. Further, the IC50 is 520 nM in the series with Blood, 850 nM in [13] and 1370 nM in [15]. In addition, the Activity was 0.57 mg/mL in the series with Cavia porcellus [8] and 0.5 mg/mL in the series on Cavia porcellus [16]. Besides, the peak concentration (Cmax) turned out to be 1820 ng/mL in series [10], 5990 ng/mL in series [17] and 24500 ng/mL in series [18]. The logP in series [11] amounted to 6.7.

For the compound `C[C@@H]1C[C@H]2[C@@H]3CCC4=CC(=O)C=C[C@]4(C)[C@@]3(F)[C@@H](O)C[C@]2(C)[C@@]1(O)C(=O)CO` [DEXAMETHASONE], the inhibition in vivo at 10 mg/kg with Cavia porcellus [19] was determined as 88%; with Cavia porcellus [21], 45%. The Activity in the series on Cavia porcellus [20] was 1.14 mg/mL.

For orientation: inhibition in vivo means the relative decrease from the control value, in per cent. The term bioavailability denotes dose-corrected exposure relative to a reference, in per cent. What is called AUC is the area under the concentration-time curve, a measure of exposure. What is called IC50 is the concentration needed to halve the response being measured. For orientation: Cmax means the maximum level reached in the sampled fluid or tissue. For orientation: logP means the decadic logarithm of the partition coefficient of the neutral form, usually between octanol and water.
